ChEMBL document CHEMBL2396594, “Designing allosteric regulators of thrombin. Exosite 2 features multiple subsites that can be targeted by sulfated small molecules for inducing inhibition” (J Med Chem, 2013)

What was measured:
[1] = Inhibition of recombinant human thrombin R173A mutant expressed in BHK cells using S2238 as substrate after overnight incubation at 25 degC
Outline: (§1)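 BHK-expressed, HPC4 immunoaffinity-purified thrombins, activated from prothrombin form. Active-site concentration from amidolysis and antithrombin titration. Enzyme (1.5−7.5 nM final) incubated overnight at 25 °C with inhibitor in Tris pH 7.4 buffer in coated cuvettes. Residual activity from S2238 initial rate at A405, using at least 9−10 points. Logistic fit gives IC50. Ratio is mutant IC50 over wild-type IC50.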

[2] = species on record: Homo sapiens; test: Uncompetitive inhibition of human plasma alpha-thrombin using spectrozyme TH as substrate assessed as decrease in enzyme Vmax at 3.6 uM after overnight incubation at 25 degC by Michaelis-Menten equation analysis relative to control; assay type: cell-free
Outline: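 5 nM plasma α-thrombin with fixed inhibitor, preincubated overnight at 25 °C or 2 h at 37 °C in 20 mM Tris-HCl pH 7.4, 100 mM NaCl, 2.5 mM CaCl2, 0.1% PEG8000. Initial Spectrozyme TH (2−80 μM) hydrolysis rate read at 405 nm with under 10% substrate consumption. Michaelis−Menten fit gives KM and VMAX; error ±1 SE.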

[3] = tested on: Plasma; test: Anticoagulant activity in human plasma assessed as increase in activated partial […] time at 139 uM after 4 mins by fibrometric analysis relative to control; assay type: functional
Outline: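 Citrated human plasma, one-stage recalcification, fibrometer read-out. APTT: 90 μL plasma + 10 μL inhibitor or vehicle + prewarmed 0.2% ellagic acid, 4 min, then 25 mM CaCl2 (37 °C). PT: inhibitor + plasma 30 s at 37 °C, then prewarmed thromboplastin. Duplicates. Quadratic trend line fit gives concentration doubling clotting time versus vehicle blank.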

[4] = species on record: Homo sapiens; test: Selectivity ratio of IC50 for recombinant human thrombin K236A mutant to IC50 for wild type recombinant human thrombin; outline: as §1
[5] = biological target: Prothrombin (Homo sapiens, UniProt P00734); test: Inhibition of wild type recombinant human thrombin expressed in BHK cells using S2238 as substrate after overnight incubation at 25 degC; outline: as §1
[6] = (§2) Binding affinity to human plasma alpha-thrombin exosite-2 using spectrozyme TH as substrate after overnight incubation at 25 degC by spectrophotometric analysis in presence of 0.65 uM gamma'-fibrinogen peptide; assay type: cell-free
[7] = species on record: Homo sapiens; test: as §2; assay type: cell-free
[8] = species on record: Homo sapiens; test: Selectivity ratio of IC50 for recombinant human thrombin R233A mutant to IC50 for wild type recombinant human thrombin; outline: as §1
[9] = Inhibition of human plasma alpha-thrombin assessed as spectrozyme TH hydrolysis preincubated for 10 mins by spectrophotometric analysis; assay type: cell-free
Outline: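 Human plasma α-thrombin (5 nM final) with inhibitor (1−900 μM final) in 20 mM Tris-HCl pH 7.4, 100 mM NaCl, 2.5 mM CaCl2, 0.1% PEG8000, PEG20000-coated cuvettes, 10 min. Spectrozyme TH then added (30 μM final). Initial rate from A405 increase. Residual activity fitted by logistic equation with floating Hill slope, Y0, YM to give IC50.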

[10] = (§3) Binding affinity to human plasma alpha-thrombin exosite-2 using spectrozyme TH as substrate after overnight incubation at 25 degC by spectrophotometric analysis in presence of 0.2 uM gamma'-fibrinogen peptide; assay type: cell-free
[11] = species on record: Homo sapiens; test: as §3; assay type: cell-free
[12] = Inhibition of recombinant human thrombin R126A mutant expressed in BHK cells using S2238 as substrate after overnight incubation at 25 degC; outline: as §1
[13] = Inhibition of recombinant human thrombin K169A mutant expressed in BHK cells using S2238 as substrate after overnight incubation at 25 degC; outline: as §1
[14] = Inhibition of recombinant human thrombin K236A mutant expressed in BHK cells using S2238 as substrate after overnight incubation at 25 degC; outline: as §1
[15] = biological target: Prothrombin (Homo sapiens, UniProt P00734, R97A); test: Inhibition of recombinant human thrombin R97A mutant expressed in BHK cells using S2238 as substrate after overnight incubation at 25 degC; outline: as §1
[16] = (§4) Binding affinity to human plasma alpha-thrombin exosite-2 using spectrozyme TH as substrate after overnight incubation at 25 degC by spectrophotometric analysis in presence of 20 uM heparin octasaccharide; assay type: cell-free
[17] = species on record: Homo sapiens; test: as §4; assay type: cell-free

CCOC(=O)c1c(C)oc2cc(OC)c(OCc3oc4cc(OC)c(OCc5oc6cc(OC)c(OS(=O)(=O)[O-])cc6c5C(=O)OCC)cc4c3C(=O)OCC)cc12.[Na+]
pIC50 [1]: 6.59 | fold change (FC) [2]: 4.3 | fold change (FC) [3]: 2 | Ratio IC50 [4]: 1.5 | IC50 ([5]; read-out: IC50): 260 nM | IC50 ([5]; read-out: pIC50 (converted)): 263 nM | IC50 [6]: 1100 nM | pIC50(app) [7]: 5.95 | Ratio IC50 [8]: 3.8 | IC50 ([9]; read-out: IC50): 670 nM | IC50 ([9]; read-out: pIC50 (converted)): 676 nM | IC50 [10]: 1200 nM | pIC50(app) [11]: 5.94 | IC50 [12]: 290 nM | pIC50 [12]: 6.55 | IC50 [13]: 330 nM | pIC50 [13]: 6.48 | IC50 [14]: 400 nM | pIC50 [14]: 6.4 | IC50 ([15]; read-out: IC50): 370 nM | IC50 ([15]; read-out: pIC50 (converted)): 363 nM | IC50 [16]: 1800 nM | pIC50(app) [17]: 5.75
